# Reference: ChEMBL document CHEMBL1212773, “Transfer of plasmid-mediated CTX-M-9 from Salmonella enterica serotype Virchow to Enterobacteriaceae in human flora-associated rats treated with cefixime” (2010)
# Columns and labels:
# Format in all cases: functional
# Escherichia coli [1] = test: Antimicrobial activity against Escherichia coli J5 transconjugants expressing beta lactamase CTX-M-9 isolated from human flora associated C3H rat infected with Salmonella enterica serotype Virchow by Etest method
# Outline: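 Etest MICs on Müller-Hinton agar, in μg/ml, with ATCC 25922 as QC. E. coli J5 transconjugants were isolated from feces of HFA C3H rats inoculated intragastrically with 8 log10 CFU J5, then Virchow donor 2 h later, and given sterile water by gavage instead of antibiotic. Isolates were selected on Drigalski agar with 250 μg/ml rifampin and 4 μg/ml cefixime and confirmed as J5 carrying blaCTX-M-9 by PCR/PFGE.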
# Escherichia coli [2] = test: Antimicrobial activity against Escherichia coli J5 transconjugants expressing beta lactamase CTX-M-9 isolated from human flora associated C3H rat infected with Salmonella enterica serotype Virchow and treated with Cefixime by Etest method
# Outline: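 Etest MICs on Müller-Hinton agar, in μg/ml, with ATCC 25922 as QC. Isolates were fecal E. coli J5 transconjugants from human flora-associated C3H rats coinoculated orally with 8 log10 CFU J5, then Virchow donor, and gavaged with cefixime 4 mg/kg twice daily for 8 days. Isolates were picked on Drigalski agar with 250 μg/ml rifampin plus 4 μg/ml cefixime and confirmed by PCR/PFGE and blaCTX-M-9 PCR.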
# Escherichia coli [3] = test: Antimicrobial activity against Escherichia coli J5 transconjugants expressing beta lactamase CTX-M-9 isolated from human flora associated C3H rat infected with Salmonella enterica serotype Virchow and treated with Cefixime-cluvulanic acid by Etest method
# Escherichia coli [4] = test: Antimicrobial activity against Escherichia coli J5 by Etest method
# Outline: (§1)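 MICs read from Etest strips on Müller-Hinton agar, in μg/ml. E. coli ATCC 25922 served as the QC strain. Susceptible or resistant calls followed CLSI clinical breakpoints or EUCAST epidemiological cutoffs for cefotaxime, ceftazidime, ceftiofur, cefoxitin and cefuroxime.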
# Escherichia coli [5] = test: Antimicrobial activity against Escherichia coli ATCC 25922 by Etest method; outline: as §1
# Salmonella enterica = test: Antimicrobial activity against Salmonella enterica serotype Virchow 3464b by Etest method
# Outline: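 MIC determined by Etest strips on Müller-Hinton agar; E. coli ATCC 25922 used as the quality-control strain. Donor strain grown aerobically in brain heart infusion. Susceptible/resistant categories assigned from CLSI clinical breakpoints or EUCAST epidemiological cutoffs for cefotaxime, ceftazidime, ceftiofur, cefoxitin and cefuroxime. MICs expressed in μg/ml.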
SMILES,MIC (Escherichia coli [1]) [µg/mL],MIC (Escherichia coli [2]) [µg/mL],MIC (Escherichia coli [3]) [µg/mL],MIC (Escherichia coli [4]) [µg/mL],MIC (Escherichia coli [5]) [µg/mL],MIC (Salmonella enterica) [µg/mL]
CC1(C)S[C@@H]2[C@H](NC(=O)[C@H](N)c3ccccc3)C(=O)N2[C@H]1C(=O)O [AMPICILLIN],16,16,16,4,4,128
C=CC1=C(C(=O)O)N2C(=O)[C@@H](NC(=O)/C(=N\OCC(=O)O)c3csc(N)n3)[C@H]2SC1 [CEFIXIME],8,8,8,0.125,0.125,8
CO/N=C(\C(=O)N[C@@H]1C(=O)N2C(C(=O)O)=C(COC(C)=O)CS[C@H]12)c1csc(N)n1 [CEFOTAXIME],0.5,0.5,0.5,0.03,0.03,> 8
CO[C@@]1(NC(=O)Cc2cccs2)C(=O)N2C(C(=O)O)=C(COC(N)=O)CS[C@@H]21 [CEFOXITIN],8,16,16,4,4,16
CC(C)(O/N=C(\C(=O)N[C@@H]1C(=O)N2C(C(=O)[O-])=C(C[n+]3ccccc3)CS[C@H]12)c1csc(N)n1)C(=O)O [CEFTAZIDIME],1,1,1,0.125,0.125,8
CO/N=C(\C(=O)N[C@@H]1C(=O)N2C(C(=O)O)=C(CSC(=O)c3ccco3)CS[C@H]12)c1csc(N)n1 [CEFTIOFUR],1,1,1,0.25,0.25,> 8
CO/N=C(\C(=O)N[C@@H]1C(=O)N2C(C(=O)O)=C(COC(N)=O)CS[C@H]12)c1ccco1 [CEFUROXIME],16,8,16,2,2,> 32
CCn1cc(C(=O)O)c(=O)c2ccc(C)nc21 [NALIDIXIC ACID],4,4,4,4,4,256
CO[C@H]1/C=C/O[C@@]2(C)Oc3c(C)c(O)c4c(O)c(c(/C=N/N5CCN(C)CC5)c(O)c4c3C2=O)NC(=O)/C(C)=C\C=C\[C@H](C)[C@H](O)[C@@H](C)[C@@H](O)[C@@H](C)[C@H](OC(C)=O)[C@@H]1C [RIFAMPIN],> 512,> 512,> 512,> 512,4,4
CN[C@@H]1[C@H](O[C@H]2[C@H](O[C@H]3[C@H](O)[C@@H](O)[C@H](N=C(N)N)[C@@H](O)[C@@H]3N=C(N)N)O[C@@H](C)[C@]2(O)C=O)O[C@@H](CO)[C@H](O)[C@H]1O [STREPTOMYCIN],2,2,2,2,2,128
Cc1cc(NS(=O)(=O)c2ccc(N)cc2)no1 [SULFAMETHOXAZOLE],4,4,4,8,8,> 512
CN(C)[C@@H]1C(O)=C(C(N)=O)C(=O)[C@@]2(O)C(O)=C3C(=O)c4c(O)cccc4[C@@](C)(O)[C@H]3C[C@@H]12 [TETRACYCLINE],2,2,4,1,1,64
COc1cc(Cc2cnc(N)nc2N)cc(OC)c1OC [TRIMETHOPRIM],0.5,0.5,1,0.5,0.5,> 64
